Experiment [1] deals with HepG2. As to the kind of experiment: MTT cell viability assay, HepG2 cells. The experiment is classed as cell-based, human. Conditions: for effect on 23-induced cell morphological changes and cell viability: HepG2, 10 μM pretreated 1 h; for effect of caspase inhibitors on the effects of 23 on cell viability: HepG2, pretreated 2 h (Z-VAD-FMK 10 μM, Ac-DEVD-CHO 50 μM, Z-LEHD-FMK TFA 20 μM). The method in brief: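 HepG2 at 5 × 10^3 cells/well, overnight, in RPMI 1640 with 10% FBS. Dose series for 24 h, or 2.5 μM for 24 h after pretreatment: MitoQ 1 μM for 1 h; Fer-1, DFO or Z-VAD-FMK 10 μM for 1 h; or Z-VAD-FMK 10 μM, Ac-DEVD-CHO 50 μM or Z-LEHD-FMK 20 μM for 2 h. MTT 4 h, DMSO, 570 nm. Morphology imaged by inverted microscopy.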
A general note: Formazan colour is commonly taken as a measure of viable cells.

Experiment [2] relates to HepG2 cells. As to the kind of experiment: ROS detection by DCFH-DA, HepG2. It is filed as cell-based, human. Conditions: then 2.5 μM 23 for 24 h. In a few lines: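 Cells seeded at 1.6 × 10^5 per well and exposed to treatment; HepG2 variants used MitoQ 1 μM for 1 h or a caspase-inhibitor pretreatment before 2.5 μM for 24 h. Trypsinized cells incubated 30 min in PBS with 10 μM DCFH-DA. Green fluorescence read on the FL1 flow-cytometry channel.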

For experiment [3], the system named is HepG2 cells. As to the kind of experiment: Mitochondrial membrane potential. The experiment is classed as cell-based, human. Conditions: HepG2, 10 μM pretreated 2 h, then 2.5 μM 23 for 24 h. In a few lines:
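Cells seeded at 1.6 × 10^5 per well and exposed to treatment. Loaded with JC-1 for 1 h at 37 °C, washed twice in PBS, then held in serum-free medium. Red/green fluorescence ratio measured by flow cytometry.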

Experiment [4] concerns HepG2 cells. As to the kind of experiment: C11-BODIPY lipid peroxidation assay, HepG2. The experiment is classed as cell-based, human. Conditions: HepG2, 10 μM pretreated 1 h, then 2.5 μM 23 for 24 h. The method in brief: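 HepG2, 1.6 × 10^5 cells/well. Treated at 1.25, 2.5 or 5 μM for 24 h, or 2.5 μM for 0–24 h; some wells pretreated 1 h with Fer-1, DFO or Z-VAD-FMK (each 10 μM). Trypsinized cells stained in PBS with 1.5 μM C11-BODIPY, 15 min, 37 °C; FL1 flow cytometry. Mean ± SD, n = 3.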

Experiment [5] has as its system 7860. As to the kind of experiment: MTT cell viability assay, 7860 cells. The experiment is classed as cell-based, human. In a few lines: (§1)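 Cells kept in RPMI 1640 with 10% FBS and penicillin/streptomycin at 37 °C, 5% CO2. Seeded at 5 × 10^3 cells/well overnight, exposed to a concentration series for the stated time. MTT (5 mg/mL) added for 4 h, crystals dissolved in DMSO, absorbance read at 570 nm. Normalized to DMSO vehicle; three independent runs; IC50 by curve fitting.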

Experiment [6] concerns HBE. As to the kind of experiment: MTT cell viability assay, HBE normal lung cells. Conditions: read-out: IC50 (μM) HBE. The experiment is classed as cell-based, human. The method in brief: as §1
For experiment [7], the target named is T1, Human Prdx I (Homo sapiens, UniProt Q06830).
T1 sequence (Q06830 1-199): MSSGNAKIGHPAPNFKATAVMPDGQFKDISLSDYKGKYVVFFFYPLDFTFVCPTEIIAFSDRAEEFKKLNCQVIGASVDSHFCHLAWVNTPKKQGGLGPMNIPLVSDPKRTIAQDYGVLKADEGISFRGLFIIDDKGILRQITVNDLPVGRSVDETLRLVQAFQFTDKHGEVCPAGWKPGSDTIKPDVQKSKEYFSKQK
As to the kind of experiment: Peroxidase activity of recombinant Prdx I. It is filed as biochemical. Conditions: Amplex Red probe, Fig. 4H. The method in brief:
(§2)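 Human Prdx I or II cloned in pET28a, expressed in E. coli BL21, purified. In 50 mM sodium phosphate pH 7.4, enzyme (30 μM solution) preincubated with compound 30 min at RT. H2O2 (10 μM solution) added for 10 min, then Amplex Red (50 μM solution) with HRP (1 U/mL solution) for 10 min. Fluorescence ex 535/em 595 nm; n = 3.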

In experiment [8] the test system is A2780. As to the kind of experiment: MTT cell viability assay, A2780 cells. It is filed as cell-based. The settings on record: Homo sapiens, A2780, read-out: IC50 (μM) A2780. The method in brief: as §1
In experiment [9] the test system is A549. As to the kind of experiment: MTT cell viability assay, A549 cells. The experiment is classed as cell-based. The settings on record: Homo sapiens, A549, read-out: IC50 (μM) A549. The method in brief:
as §1

For experiment [10], the target named is T2, Human Prdx II (Homo sapiens, UniProt P32119).
T2 sequence (P32119 1-198): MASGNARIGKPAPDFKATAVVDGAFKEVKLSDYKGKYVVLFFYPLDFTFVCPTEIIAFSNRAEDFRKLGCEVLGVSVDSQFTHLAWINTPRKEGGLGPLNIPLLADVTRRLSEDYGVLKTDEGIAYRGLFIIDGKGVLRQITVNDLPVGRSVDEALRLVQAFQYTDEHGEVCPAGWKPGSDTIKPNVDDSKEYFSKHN
As to the kind of experiment: Peroxidase activity of recombinant Prdx II. The experiment is classed as biochemical. The settings on record: Amplex Red probe, Fig. 4I. In a few lines: as §2

The record followed here is PMC8099784 (Redox Biology, 2021).

Read-outs that look alike come from different tables or passages of the source. Peptide text beside a SMILES is read from it. * marks the point of attachment. Cbz = O=C(OCc1ccccc1)*; CH2F = FC*

As to `COC(=O)C[C@H](NC(=O)[C@H](C)NC(=O)[C@@H](NC(=O)OCc1ccccc1)C(C)C)C(=O)CF` [Z-VAD-FMK] (Cbz-Val-Ala-Asp(OMe)-CH2F), in [1] (then 2.5 μM 23 for 24 h, MTT), the “effect on 23-induced cell morphological changes and cell viability” value was “markedly blocked”. Further, the “effect of caspase inhibitors on the effects of 23 on cell viability” value (shortened to “effect of caspase inhibitors”) in experiment [1] (then 2.5 μM 23 for 24 h) is recorded as “partially reversed”. Also, the “effect on the changes in ROS caused by 23” value in experiment [2] (HepG2, 10 μM pretreated 2 h) is recorded as “no effect”. In addition, the “effect on the changes in MMP caused by 23” value in experiment [3] is recorded as “no effect”.
As to `CC(=O)N(O)CCCCCNC(=O)CCC(=O)N(O)CCCCCNC(=O)CCC(=O)N(O)CCCCCN` [DFO], the “effect on 23-induced lipid peroxidation” value in [4] is “attenuated”. The “effect on 23-induced cell morphological changes and cell viability” value in experiment [1] (then 2.5 μM 23 for 24 h, MTT) is reported as “markedly blocked”.
Turning to `COC(=O)CC[C@H](NC(=O)[C@H](CC(C)C)NC(=O)OCc1ccccc1)C(=O)N[C@@H](Cc1cnc[nH]1)C(=O)N[C@@H](CC(=O)OC)C(=O)CF.O=C(O)C(F)(F)F` [Z-LEHD-FMK TFA] (Cbz-LE(OMe)HD(OMe)-CH2F), the “effect of caspase inhibitors” value in experiment [1] (then 2.5 μM 23 for 24 h) is listed as “partially reversed”.
Take `CCOC(=O)c1ccc(NC2CCCCC2)c(N)c1` [Fer-1]: the “effect on 23-induced lipid peroxidation” value in experiment [4] is reported as “attenuated”. Besides, the “effect on 23-induced cell morphological changes and cell viability” value in experiment [1] (then 2.5 μM 23 for 24 h, MTT) is on record as “markedly blocked”.
Take `CC(=O)N[C@@H](CC(=O)O)C(=O)N[C@@H](CCC(=O)O)C(=O)N[C@H](C(=O)N[C@H](C=O)CC(=O)O)C(C)C` [Ac-DEVD-CHO]: the “effect of caspase inhibitors” value in experiment [1] (then 2.5 μM 23 for 24 h) is listed as “partially reversed”.
Consider `COC1=C(OC)C(=O)C(CCCCCCCCCC[P+](c2ccccc2)(c2ccccc2)c2ccccc2)=C(C)C1=O` [MitoQ], for which the “effect on 23-induced cell viability inhibition” value in experiment [1] (HepG2, pretreated 1 μM 1 h, then 2.5 μM 23 for 24 h, MTT) was “reversed”. Also, the “effect on 23-induced ROS accumulation” value in experiment [2] (HepG2, pretreated 1 μM 1 h) is recorded as “reversed”.
`N.N.[Cl][Pt][Cl]` [Cisplatin]: the IC50 in experiment [5] (read-out: IC50 (μM) 7860, cytotoxicity, MTT, mean ± SD) was found to be 13.5 ± 1.3 µM; in [1] (read-out: IC50 (μM) HepG2, cytotoxicity, MTT, mean ± SD), 8.5 ± 0.4 µM; in experiment [6] (cytotoxicity, MTT, normal lung cell line, mean ± SD), 9.2 ± 1.4 µM.
Consider `C=C1C(=O)[C@]23C[C@H]1C[C@H](OC(C)=O)[C@H]2[C@]1(C)[C@@H](OC(C)=O)C[C@H](O)C(C)(C)[C@H]1C(=O)[C@@H]3OC(C)=O` [Adenanthin], for which the “peroxidase activity of recombinant Prdx I” value in experiment [7] is recorded as “effectively inhibited”. The IC50 in [8] was 5.4 ± 0.9 µM; in experiment [5] (Homo sapiens, 786-0, read-out: IC50 (μM) 7860), 5.5 ± 0.6 µM; in experiment [1] (Homo sapiens, HepG2, read-out: IC50 (μM) HepG2), 7.3 ± 0.8 µM; in experiment [9] it was 8.5 ± 1 µM; in [6] (Homo sapiens, HBE), 7.7 ± 1.1 µM. Also, the “peroxidase activity of recombinant Prdx II” value in experiment [10] is listed as “effectively inhibited”.

The IC50 is the concentration that gives 50% inhibition.
